The source of these data is ChEMBL document CHEMBL4118191, “Novel oxazolxanthone derivatives as a new type of α-glucosidase inhibitor: synthesis, activities, inhibitory modes and synergetic effect” (Bioorg Med Chem, 2018).

Usually IC50 stands for the concentration needed to halve the response being measured. As usually defined, the Ki is a measure of affinity in units of concentration, obtained from inhibition or displacement. High values mean lower affinity, low ones higher affinity. What is called inhibition is the share of the control response that was lost under treatment.

Data set [1] can be described thus: Inhibition of Saccharomyces cerevisiae alpha-glucosidase using PNP glycoside as substrate preincubated for 30 mins followed by substrate addition measured after 60 secs by spectrophotometric method. In a few lines:
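Yeast α-glucosidase was pre-incubated with inhibitor for 30 min at 37 °C before substrate addition. The reaction ran 60 s at 37 °C and was read by absorbance at 400 nm. Five inhibitor concentrations were bracketed around a first-round IC50 estimate, each in triplicate, and mean values were taken.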

A short description of data set [2]: Solubility of the compound. It is filed as physicochemical.
The nature of data set [3]: Non-competitive inhibition of Saccharomyces cerevisiae alpha-glucosidase using varying levels of PNP glycoside as substrate preincubated for 30 mins followed by substrate addition measured after 60 secs by Lineweaver-Burk plot analysis. In outline: (§1)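 Mode of inhibition came from Lineweaver–Burk double-reciprocal plots. At each fixed inhibitor concentration, yeast α-glucosidase activity was measured over varying PNP glycoside concentrations. Enzyme–inhibitor mixtures were in 50 mM phosphate buffer, pH 6.8, with 5% v/v DMSO, and were pre-incubated 30 min at 37 °C before substrate addition. The reaction ran 60 s at 37 °C and was read at 400 nm.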

Data set [4] has as its system Saccharomyces cerevisiae. The data set can be described thus: Synergistic inhibition of Saccharomyces cerevisiae alpha-glucosidase at 1:1 molar ratio of compound to 5-methoxy-2-(4-methoxyphenyl)-6H-xantheno [4, 3-d] oxazol-6-one using PNP glycoside as substrate preincubated for 30 mins followed by substrate addition measured after 60 secs by spectrophotometric method relative to control. In a few lines: (§2)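 Single-point inhibition of yeast α-glucosidase, tested individually and as a 1:1 molar mixture at a fixed total concentration of 2. Inhibitor and enzyme were pre-incubated 30 min at 37 °C, then substrate was added. The reaction ran 60 s at 37 °C with absorbance read at 400 nm. Percent inhibition is relative to control.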

Data set [5] deals with Saccharomyces cerevisiae. The data set is described as follows: Inhibition of Saccharomyces cerevisiae alpha-glucosidase at 2 uM using PNP glycoside as substrate preincubated for 30 mins followed by substrate addition measured after 60 secs by spectrophotometric method relative to control. In outline: as §2
The nature of data set [6]: Synergistic inhibition of Saccharomyces cerevisiae alpha-glucosidase at 4:6 molar ratio of compound to 5-methoxy-2-(4-methoxyphenyl)-6H-xantheno [4, 3-d] oxazol-6-one using PNP glycoside as substrate preincubated for 30 mins followed by substrate addition measured after 60 secs by spectrophotometric method. In outline: (§3)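 Yeast α-glucosidase IC50 was determined for the two-inhibitor mixture at a 4:6 molar ratio and for each inhibitor alone. Pre-incubation was 30 min at 37 °C, followed by a 60 s reaction at 37 °C read at 400 nm. Five concentrations were run in triplicate and means taken. Ratios compare single-compound IC50 with mixture IC50.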

Data set [7] deals with Saccharomyces cerevisiae. The data set can be described thus: Synergistic inhibition of Saccharomyces cerevisiae alpha-glucosidase at 1:1 molar ratio of compound to 5-methoxy-2-(4-methoxyphenyl)-6H-xantheno [4, 3-d] oxazol-6-one using PNP glycoside as substrate preincubated for 30 mins followed by substrate addition measured after 60 secs by spectrophotometric method relative to compound alone. In outline:
as §2

In data set [8] the test system is Saccharomyces cerevisiae. The data set is described as follows: Ratio of compound alone IC50 to compound IC50 in presence of 5-methoxy-2-(4-methoxyphenyl)-6H-xantheno [4, 3-d] oxazol-6-one for Saccharomyces cerevisiae alpha-glucosidase. In a few lines: as §3
In data set [9] the test system is Saccharomyces cerevisiae. The data set can be described thus: Synergistic inhibition of Saccharomyces cerevisiae alpha-glucosidase at 1:1 molar ratio of compound to 5-hydroxy-2-(4-methoxyphenyl)-6H-xantheno [4, 3-d] oxazol-6-one using PNP glycoside as substrate preincubated for 30 mins followed by substrate addition measured after 60 secs by spectrophotometric method relative to control. In outline:
as §2

Data set [10] has as its system Saccharomyces cerevisiae. The data set is described as follows: Ratio of IC50 for synergistic inhibition of Saccharomyces cerevisiae alpha-glucosidase assessed as 5-hydroxy-2-(4-methoxyphenyl)-6H-xantheno [4, 3-d] oxazol-6-one IC50 to IC50 for Saccharomyces cerevisiae alpha-glucosidase. In outline: as §3
Data set [11] concerns Saccharomyces cerevisiae. The data set is described as follows: Synergistic inhibition of Saccharomyces cerevisiae alpha-glucosidase at 1:1 molar ratio of compound to 5-hydroxy-2-(4-methoxyphenyl)-6H-xantheno [4, 3-d] oxazol-6-one using PNP glycoside as substrate preincubated for 30 mins followed by substrate addition measured after 60 secs by spectrophotometric method relative to compound alone. In a few lines: as §2

The test system of data set [12] is Saccharomyces cerevisiae. The data set is described as follows: Competitive inhibition of Saccharomyces cerevisiae alpha-glucosidase at 50 to 60 uM using varying levels of PNP glycoside as substrate preincubated for 30 mins followed by substrate addition measured after 60 secs by Lineweaver-Burk plot analysis. In a few lines:
as §1

Activity calls are given as the source filed them. The rule behind the calls is not given here.

`COc1cc2oc(-c3ccc(Cl)cc3)nc2c2oc3ccccc3c(=O)c12` came in with an IC50 in data set [1] of 9.9 µM. Moreover, the solubility result in data set [2] is on record as “Soluble”.

The molecule `O=c1c2ccccc2oc2c1c(O)cc1oc(-c3ccc(O)cc3)nc12` displayed an IC50 in data set [1] of 7.3 µM.

Regarding `O=c1c2ccccc2oc2c1c(O)cc1oc(-c3ccc([N+](=O)[O-])cc3)nc12`, the IC50 in [1] turned out to be 24.5 µM.

`O=c1c2ccccc2oc2cc(O)cc(O)c12`: the IC50 in [1] was found to be 186 µM.

With `OC[C@H]1NC[C@H](O)[C@@H](O)[C@@H]1O` [DUVOGLUSTAT], the IC50 in [1] worked out at 60.3 µM.

Consider `COc1ccc(-c2nc3c(cc(O)c4c(=O)c5ccccc5oc43)o2)cc1`, for which the affinity in data set [3], expressed as Ki, was 5.3 µM. For the same molecule, the inhibition in the data set with Saccharomyces cerevisiae [4] amounted to 41.9%; in the data set with Saccharomyces cerevisiae [5] it was 21.7%. Further, the IC50 in data set [6] was 1.9 µM; in data set [1], 7.1 µM. The fold change (FC) with Saccharomyces cerevisiae [7] is 2. Also, in the data set with Saccharomyces cerevisiae [8], the Ratio IC50 was found to be 3.5.

`O=c1c2ccccc2oc2c([N+](=O)[O-])c(O)cc(O)c12` showed an IC50 in data set [1] of 286 µM.

In the case of `O=c1c2ccccc2oc2c1c(O)cc1oc(-c3ccc(Br)cc3)nc12`, the midpoint of inhibition in data set [1], the IC50, lay at 11 µM.

As to `COc1ccc(-c2nc3c(cc(OC)c4c(=O)c5ccccc5oc43)o2)cc1`, the Ki in data set [3] worked out at 7.4 µM. Also, the inhibition was 41.9% in the data set with Saccharomyces cerevisiae [9] and 20.3% with Saccharomyces cerevisiae [5]. Moreover, the IC50 in [1] was determined as 8.6 µM. In the data set on Saccharomyces cerevisiae [10], the Ratio IC50 is 4. Further, the fold change (FC) in the data set with Saccharomyces cerevisiae [11] was 2. The solubility entry in data set [2] is “Soluble”.

Molecule `Cc1nc2c(cc(O)c3c(=O)c4ccccc4oc32)o1` had an IC50 in data set [1] of 64.4 µM. Moreover, in the data set on Saccharomyces cerevisiae [12], the inhibition result was “Active”.

In turn, `O=c1c2ccccc2oc2c1c(O)cc1oc(-c3ccc(F)cc3)nc12` registered an IC50 in data set [1] of 6.7 µM.

With `O=c1c2ccccc2oc2c1c(O)cc1oc(-c3ccccc3F)nc12`, the midpoint of inhibition in data set [1], the IC50, lay at 8.4 µM.

As for `O=c1c2ccccc2oc2c1c(O)cc1oc(C3CCCCC3)nc12`, the IC50 in data set [1] is 38.5 µM.

`Cc1ccc(-c2nc3c(cc(O)c4c(=O)c5ccccc5oc43)o2)cc1` had a 50% inhibitory concentration (IC50) in [1] of 19.1 µM.

In turn, `O=c1c2ccccc2oc2c1c(O)cc1oc(-c3ccccc3)nc12` came in with an IC50 in data set [1] of 18.3 µM.

In the case of `O=c1c2ccccc2oc2c1c(O)cc1oc(-c3cccc(F)c3)nc12`, the IC50 in data set [1] amounted to 8.9 µM.

For `O=c1c2ccccc2oc2c1c(O)cc1oc(-c3ccc(Cl)cc3)nc12`, the IC50 in data set [1] was 8.8 µM.

In the case of `COc1cc2oc(-c3ccccc3)nc2c2oc3ccccc3c(=O)c12`, the IC50 in [1] is 19.6 µM. In addition, in data set [2], the solubility result is given as “Soluble”.

The molecule `Nc1c(O)cc(O)c2c(=O)c3ccccc3oc12` had an IC50 in [1] of 127 µM.

In [3], `O=c1c2ccccc2oc2c1c(O)cc1oc(-c3c(F)cc(F)cc3F)nc12` registered a Ki of 6.8 µM. Besides, it took 6.3 µM to reach half-maximal inhibition in data set [1] (IC50).

In turn, `Nc1ccc(-c2nc3c(cc(O)c4c(=O)c5ccccc5oc43)o2)cc1` displayed an IC50 in data set [1] of 8.3 µM.

Take `O=c1c2ccccc2oc2c1c(O)cc1oc(-c3ccc(C(F)(F)F)cc3)nc12`: in [1], the IC50 came out at 26.9 µM.
